Experiments:
Format in all cases: functional
[1] = tested on: HCT-116; assay: Cytotoxicity against human HCT116 cells assessed as cell growth at 100 nM after 48 hrs by sulforhodamine B assay; details: HCT-116, 48 h, read-out: Activity
[2] = tested on: SR; assay: Cytotoxicity against human SR cells assessed as cell growth at 0.001 uM after 48 hrs by sulforhodamine B assay; details: read-out: Activity
[3] = tested on: NCI-H226; assay: Cytotoxicity against human NCI-H226 cells assessed as cell growth at 10 uM after 48 hrs by sulforhodamine B assay; details: NCI-H226, 48 h, read-out: Activity
[4] = tested on: RXF 393; assay: Growth inhibition of human RXF393 cells after 48 hrs by sulforhodamine B assay; details: RXF 393, 48 h
How it was run: (§1)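 NCI 60-cell screen, five-dose mode. Cells grown in RPMI 1640 with 5% FBS and 2 mM L-glutamine and plated at 5000-40,000 cells/well according to doubling time. After 24 h preincubation, a Tz plate was TCA-fixed. Five concentrations (10-fold or 1/2 log dilutions) were applied for 48 h at 37 °C. SRB staining read at 515 nm. IC50 taken from [(Ti-Tz)/(C-Tz)]×100 = 50.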

[5] = tested on: RXF 393; assay: Cytotoxicity against human RXF393 cells assessed as cell growth at 1 uM after 48 hrs by sulforhodamine B assay; details: RXF 393, 48 h, read-out: Activity
[6] = tested on: NCI-H460; assay: Cytotoxicity against human NCI-H460 cells assessed as cell growth at 1 uM after 48 hrs by sulforhodamine B assay; details: NCI-H460, 48 h, read-out: Activity
[7] = tested on: PC-3; assay: Cytotoxicity against human PC3 cells assessed as cell growth at 10 uM after 48 hrs by sulforhodamine B assay; details: PC-3, 48 h, read-out: Activity
[8] = tested on: RXF 393; assay: Cytotoxicity against human RXF393 cells assessed as cell growth at 100 nM after 48 hrs by sulforhodamine B assay; details: RXF 393, 48 h, read-out: Activity
[9] = tested on: A549; assay: Cytotoxicity against human A549 cells assessed as cell growth at 0.001 uM after 48 hrs by sulforhodamine B assay; details: A549, 48 h, read-out: Activity
How it was run: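 NCI-60 five-dose screen. Cells were grown in RPMI 1640 with 5% FBS and 2 mM L-glutamine, plated at 5000–40,000 cells/well and preincubated for 24 h. Time-zero plates were TCA-fixed. DMSO-solubilized drug was added at five concentrations (10-fold or ½-log serial dilutions) for 48 h at 37 °C, 5% CO2. Cells were TCA-fixed, stained with 0.4% SRB and read at 515 nm. Percent growth used time-zero, control and test absorbances.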

[10] = tested on: SK-MEL-28; assay: Cytotoxicity against human SK-MEL-28 cells assessed as cell growth at 10 uM after 48 hrs by sulforhodamine B assay; details: SK-MEL-28, 48 h, read-out: Activity
[11] = tested on: SR; assay: Cytotoxicity against human SR cells assessed as cell growth at 1 uM after 48 hrs by sulforhodamine B assay; details: read-out: Activity
[12] = tested on: KM12; assay: Cytotoxicity against human KM12 cells assessed as cell growth at 10 uM; details: read-out: Activity
How it was run: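 NCI-60 screen: cells grown in RPMI 1640 with 5% FBS and 2 mM L-glutamine, plated at 5000–40,000 cells/well according to doubling time, and preincubated 24 h at 37 °C, 5% CO2. The single 10 µM dose (DMSO stock) was added, then incubated 48 h. Cells were TCA-fixed and stained with 0.4% SRB, read at 515 nm, and growth % calculated against time-zero and control plates.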

[13] = tested on: 786-0; assay: Cytotoxicity against human 786-0 cells assessed as cell growth at 10 uM after 48 hrs by sulforhodamine B assay; details: 786-0, 48 h, read-out: Activity
[14] = tested on: SK-MEL-28; assay: Cytotoxicity against human SK-MEL-28 cells assessed as cell growth at 0.001 uM after 48 hrs by sulforhodamine B assay; details: SK-MEL-28, 48 h, read-out: Activity
[15] = tested on: MCF7; assay: Cytotoxicity against human MCF7 cells assessed as cell growth at 100 nM after 48 hrs by sulforhodamine B assay; details: MCF7, 48 h, read-out: Activity
[16] = tested on: SK-MEL-28; assay: Cytotoxicity against human SK-MEL-28 cells assessed as cell growth at 1 uM after 48 hrs by sulforhodamine B assay; details: SK-MEL-28, 48 h, read-out: Activity
[17] = tested on: MCF7; assay: Growth inhibition of human MCF7 cells after 48 hrs by sulforhodamine B assay; details: MCF7, 48 h; how it was run: as §1
[18] = tested on: SK-MEL-28; assay: Growth inhibition of human SK-MEL-28 cells after 48 hrs by sulforhodamine B assay; details: SK-MEL-28, 48 h; for CC50: read-out: LC50 (the source's name); how it was run: as §1
[19] = tested on: HCC 2998; assay: Growth inhibition of human HCC2998 cells after 48 hrs by sulforhodamine B assay; details: HCC 2998, 48 h; for CC50: read-out: LC50 (the source's name); how it was run: as §1
[20] = tested on: SR; assay: Cytotoxicity against human SR cells assessed as cell growth at 100 nM after 48 hrs by sulforhodamine B assay; details: read-out: Activity
[21] = Cytotoxicity against human […] cells assessed as cell growth at 10 uM after 48 hrs by sulforhodamine B assay; details: read-out: Activity
[22] = tested on: CAKI-1; assay: Cytotoxicity against human Caki1 cells assessed as cell growth at 1 uM after 48 hrs by sulforhodamine B assay; details: CAKI-1, 48 h, read-out: Activity
[23] = tested on: PC-3; assay: Growth inhibition of human PC3 cells after 48 hrs by sulforhodamine B assay; details: PC-3, 48 h; how it was run: as §1
[24] = tested on: HCC 2998; assay: Cytotoxicity against human HCC2998 cells assessed as cell growth at 10 uM after 48 hrs by sulforhodamine B assay; details: HCC 2998, 48 h, read-out: Activity
[25] = tested on: RXF 393; assay: Cytotoxicity against human RXF393 cells assessed as cell growth at 0.001 uM after 48 hrs by sulforhodamine B assay; details: RXF 393, 48 h, read-out: Activity
[26] = tested on: RXF 393; assay: Cytotoxicity against human RXF393 cells assessed as cell growth at 10 uM after 48 hrs by sulforhodamine B assay; details: RXF 393, 48 h, read-out: Activity
[27] = tested on: MCF7; assay: Cytotoxicity against human MCF7 cells assessed as cell growth at 10 uM after 48 hrs by sulforhodamine B assay; details: MCF7, 48 h, read-out: Activity
[28] = tested on: SF-295; assay: Cytotoxicity against human SF295 cells assessed as cell growth at 10 uM after 48 hrs by sulforhodamine B assay; details: SF-295, 48 h, read-out: Activity
[29] = tested on: HCC 2998; assay: Cytotoxicity against human HCC2998 cells assessed as cell growth at 1 uM after 48 hrs by sulforhodamine B assay; details: HCC 2998, 48 h, read-out: Activity
[30] = tested on: SR; assay: Growth inhibition of human SR cells after 48 hrs by sulforhodamine B assay; how it was run: as §1
[31] = tested on: SK-MEL-5; assay: Cytotoxicity against human SK-MEL-5 cells assessed as cell growth at 1 uM after 48 hrs by sulforhodamine B assay; details: SK-MEL-5, 48 h, read-out: Activity

Cc1cc(O)cc(-c2nn(CC#N)cc2-c2ccnc(-c3ccc(Oc4ccccc4)cc3)c2)c1
growth at 0.1 µM [1]: 86% | growth at 0.001 µM [2]: 94% | growth at 10 µM [3]: -63% | GI50 [4]: 2.08 µM | LC50 (concentration killing 50% of the starting cells) [4]: 8.92 µM | TGI [4]: 4.31 µM | growth at 1 µM [5]: -58% | growth at 1 µM [6]: -79% | growth at 10 µM [7]: -60% | growth at 0.1 µM [8]: 101% | growth at 0.001 µM [9]: 96% | growth at 10 µM [10]: -100% | growth at 1 µM [11]: 16% | growth at 10 µM [12]: 39.9% | growth at 10 µM [13]: -93% | growth at 0.001 µM [14]: 91% | growth at 0.1 µM [15]: 95% | growth at 1 µM [16]: 30% | GI50 [17]: 2.23 µM | LC50 [17]: 21.9 µM | TGI [17]: 5.48 µM | GI50 [18]: 4.92 µM | TGI [18]: 17 µM | CC50 [18]: 41.4 µM | GI50 [19]: 1.91 µM | TGI [19]: 3.39 µM | CC50 [19]: 6.02 µM | growth at 0.1 µM [20]: 96% | growth at 10 µM [21]: -14% | growth at 1 µM [22]: -24% | GI50 [23]: 2.15 µM | LC50 (concentration giving 50% net cell kill) [23]: 62 µM | TGI [23]: 7.37 µM | growth at 10 µM [24]: -95% | growth at 0.001 µM [25]: 88% | growth at 10 µM [26]: -87% | growth at 10 µM [27]: -82% | growth at 10 µM [28]: -61% | growth at 1 µM [29]: -94% | GI50 [30]: 3.77 µM | LC50 (concentration killing 50% of cells) [30]: > 100 µM | TGI [30]: 37.2 µM

COc1cc(C)cc(-c2nn(CC#N)cc2-c2ccnc(-c3ccc(N(C)C)cc3)c2)c1
growth at 0.1 µM [1]: 11% | growth at 0.001 µM [2]: 96% | growth at 10 µM [3]: -22% | GI50 [4]: 0.258 µM | LC50 (concentration killing 50% of the starting cells) [4]: > 100 µM | TGI [4]: 0.633 µM | growth at 1 µM [5]: -21% | growth at 1 µM [6]: -27% | growth at 0.1 µM [8]: -25% | growth at 0.001 µM [9]: 97% | growth at 10 µM [10]: 13% | growth at 1 µM [11]: 18% | growth at 10 µM [12]: 7.15% | growth at 10 µM [13]: -36% | growth at 0.001 µM [14]: 100% | growth at 1 µM [31]: -40% | growth at 0.1 µM [15]: 24% | growth at 1 µM [16]: 45% | GI50 [17]: 0.0664 µM | LC50 [17]: > 100 µM | TGI [17]: 22.7 µM | GI50 [18]: 0.776 µM | TGI [18]: > 100 µM | CC50 [18]: > 100 µM | GI50 [19]: 0.455 µM | TGI [19]: 1.93 µM | CC50 [19]: 9.69 µM | growth at 0.1 µM [20]: 26% | growth at 10 µM [21]: -28% | growth at 1 µM [22]: 4% | GI50 [23]: 0.363 µM | LC50 (concentration giving 50% net cell kill) [23]: > 100 µM | TGI [23]: > 100 µM | growth at 10 µM [24]: -76% | growth at 0.001 µM [25]: 105% | growth at 10 µM [26]: -24% | growth at 10 µM [27]: -13% | growth at 10 µM [28]: -32% | growth at 1 µM [29]: -51% | GI50 [30]: 0.461 µM | LC50 (concentration killing 50% of cells) [30]: > 100 µM | TGI [30]: > 10 µM

Source: ChEMBL document CHEMBL1165950, “Design and synthesis of new potent anticancer pyrazoles with high FLT3 kinase inhibitory selectivity” (Bioorg Med Chem, 2010)
